In ChEMBL document CHEMBL2177002, “Antifungal spectrum, in vivo efficacy, and structure-activity relationship of ilicicolin h” (ACS Med Chem Lett, 2012):
pIC50: −log10 of the molar value. Values after ≈ are worked out from the molar mass of the structure shown. Active and inactive are the calls of the source. No cut-off for these calls is given here.

Columns and labels:
[1] = tested on: Cryptococcus neoformans; experiment: Antifungal activity against Cryptococcus neoformans MY 2061 after 40 hrs by NCCLS broth microdilution method; assay type: functional; settings: MY 2061, 40 h
[2] = Inhibition of rhesus monkey liver NADH:cytochrome c oxidoreductase; parameters: species or system Macaca mulatta
[3] = Inhibition of Candida albicans MY 1055 NADH:cytochrome c oxidoreductase; settings: read-out: IC50
[4] = tested on: Candida albicans; experiment: Ratio of MIC for Candida albicans 13 harboring cytochrome b G37C mutant to MIC for wild type Candida albicans; assay type: functional
[5] = tested on: Candida albicans; experiment: Ratio of MIC for Candida albicans 14 harboring cytochrome b G37S mutant to MIC for wild type Candida albicans; assay type: functional
[6] = tested on: Candida albicans; experiment: Ratio of MIC for Candida albicans 16 harboring cytochrome b Q22E mutant to MIC for wild type Candida albicans; assay type: functional
[7] = tested on: Candida albicans; experiment: Ratio of MIC for Candida albicans 7 harboring cytochrome b G37D mutant to MIC for wild type Candida albicans; assay type: functional
[8] = tested on: Candida albicans; experiment: Ratio of MIC for Candida albicans 9 harboring cytochrome b G37D mutant to MIC for wild type Candida albicans; assay type: functional
[9] = tested on: Candida albicans; experiment: Ratio of MIC for Candida albicans 3 harboring cytochrome b G37D mutant to MIC for wild type Candida albicans; assay type: functional
[10] = Inhibition of Saccharomyces cerevisiae MY 2141 electron transport protein complex 1/3 using ethanol as substrate assessed as decrease in oxygen consumption measured for 3 mins
[11] = tested on: Candida albicans; experiment: Antifungal activity against Candida albicans MY 1055 assessed as inhibition of whole cell oxygen consumption at 0.003 ug/mL after 15 mins; assay type: functional; settings: MY 1055, 0.25 h
[12] = tested on: Candida albicans; experiment: Antifungal activity against Candida albicans MY 1055 in glycerol-based medium after 24 hrs by NCCLS broth microdilution method; assay type: functional; settings: MY 1055, 24 h
[13] = tested on: Nakaseomyces glabratus; experiment: Antifungal activity against Candida glabrata MY 1381 after 24 hrs by NCCLS broth microdilution method; assay type: functional; settings: MY 1381, 24 h
[14] = tested on: Candida albicans; experiment: Antifungal activity against Candida albicans MY 1055 after 24 hrs by NCCLS broth microdilution method; assay type: functional; settings: MY 1055, 24 h
[15] = tested on: Candida tropicalis; experiment: Antifungal activity against Candida tropicalis MY 1012 after 40 hrs by NCCLS broth microdilution method; assay type: functional; settings: MY 1012, 40 h
[16] = tested on: Cryptococcus neoformans; experiment: Antifungal activity against Cryptococcus neoformans H 99 after 40 hrs by NCCLS broth microdilution method; assay type: functional; settings: H 99, 40 h
[17] = tested on: Candida albicans; experiment: Antifungal activity against Candida albicans MY 1055 infected in DBA/2 mouse assessed as reduction in kidney fungal burden at 50 mg/kg, po bid administered 2 days post infection measured after 4 days relative to vehicle-treated control; assay type: functional, organism-based; parameters: dose 50 mg/kg
Summary of the method: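 DBA/2 mice infected intravenously with 5.4 × 10⁴ cfu of C. albicans MY1055. Dosed orally twice daily for 2 days in 10% aqueous DMSO at 50, 25, 12.5 and 6.25 mg/kg. Kidney Candida burden determined 4 days after infection and compared with vehicle-treated controls by Excel t test (p < 0.05). ED90 is the dose giving 90% reduction of kidney C. albicans.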

[18] = tested on: Candida albicans; experiment: Antifungal activity against Candida albicans MY 1055 infected in DBA/2 mouse assessed as reduction in kidney fungal burden administered as ip tid; assay type: functional; settings: MY 1055, Kidney
[19] = tested on: Aspergillus flavus; experiment: Antifungal activity against Aspergillus flavus MF 383 after 24 hrs by NCCLS broth microdilution method; assay type: functional, organism-based
[20] = tested on: Cryptococcus neoformans; experiment: Antifungal activity against Cryptococcus neoformans MY 2061 infected in DBA/2 mouse assessed as reduction in spleen fungal burden at 50 mg/kg, po bid; assay type: functional, organism-based; parameters: dose 50 mg/kg
Summary of the method: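 Mice with disseminated C. neoformans MY2061 infection (8 × 10⁵ cfu/mouse). Dosed twice daily at 100 or 50 mg/kg, oral or intraperitoneal, in 5% aqueous DMSO. Spleen burden measured as log cfu/g of spleen and compared by Excel t test (p < 0.05).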

C/C=C/[C@@H]1[C@H]2C[C@@H](C)CC[C@@H]2C(C)=C[C@H]1C(=O)c1c(O)c(-c2ccc(O)cc2)c[nH]c1=O [ILICICOLIN H]
MIC [1]: 0.1 µg/mL (≈ 0.231 µM) | IC50 [2]: 0.5 µg/mL (≈ 1.15 µM) | pIC50 [3]: 8.73 | Ratio [4]: 250 | Ratio [5]: 250 | Ratio [6]: 250 | Ratio [7]: 250 | Ratio [8]: 250 | Ratio [9]: 250 | IC50 [10]: 0.008 µg/mL (≈ 0.0185 µM) | inhibition at 0.003 µg/mL [11]: 100% | MIC [12]: 0.025 µg/mL (≈ 0.0577 µM) | MIC [13]: 0.01 µg/mL (≈ 0.0231 µM) | MIC [14]: 0.04 µg/mL (≈ 0.0923 µM) | MIC [15]: 0.01 µg/mL (≈ 0.0231 µM) | MIC [16]: 0.1 µg/mL (≈ 0.231 µM) | Activity [17]: Active | ED90 [18]: 0.01 mg/kg | Activity [19]: inactive | Activity [20]: Active
